Columns and labels:
[1] = system: pyruvate dehydrogenase (Rattus norvegicus); test: Tested for pyruvate oxidation in rat diaphragm, measured as % conversion of [14C]pyruvate to 14CO2 at 5 mM concentration
[2] = organism: Rattus norvegicus; test: Percent Stimulation of pyruvate oxidation in rat diaphragm by the compound was measured at 2 mM concentration; type: functional
Outline: (§1)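 Rat diaphragm cut into four portions, each weighed and preincubated 1 h at 37 °C in Krebs-Ringer bicarbonate, pH 7.4, gassed O2/CO2 (18:1), alone (control) or with compound. Then 4 mM (final) 1- or 2-14C sodium pyruvate added, 1 h at 37 °C. Stopped with H2SO4; 14CO2 trapped in hyamine hydroxide, scintillation counted. Tissue-free blanks included. Reported as percent stimulation versus control.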

[3] = biological target: T1, Pyruvate dehydrogenase kinase (Rattus norvegicus) (UniProt Q63065+A6IPZ9+Q64536+O54937); test: Percent Stimulation of pyruvate oxidation in rat diaphragm was measured at 2 mM concentration of DCA (dichloroacetic acid); type: functional, tissue-based
Outline: as §1

[4] = biological target: T1, Pyruvate dehydrogenase kinase (Rattus norvegicus); test: Pyruvate dehydrogenase activity in vivo was measured following subcutaneous administration of 1.2 mmol/kg; type: functional, organism-based
Outline: (§2)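 Hearts frozen in liquid N2, powdered, homogenized in ice-cold phosphate/EDTA/DTT/pyruvate medium. PDH active assayed directly; PDH total after 20 min at 30 °C with 5 mM MgCl2, 2.5 mM CaCl2. 14CO2 from 0.1 mM [1-14C]pyruvate with CoA, NAD, TPP at 30 °C; expressed as % PDH active/total; ≥3 rats/group.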

[5] = biological target: T1, Pyruvate dehydrogenase kinase (Rattus norvegicus); test: Pyruvate dehydrogenase active/ Pyruvate dehydrogenase total was measured by sc administering the DCA in rat at a dose of 1.2 mmol/kg; type: functional, organism-based
Outline: as §2

[6] = organism: Rattus norvegicus; test: (§3) Compound was tested in vitro for pyruvate oxidation in rat diaphragm, measured as % conversion of [14C]pyruvate to 14CO2 at 2 mM concentration of DCA (dichloroacetic acid); type: functional
Outline: as §1

[7] = organism: Rattus norvegicus; test: as §3; type: functional; remark: listed apart in the source
Outline: as §1

[8] = system: Rattus norvegicus; test: Pyruvate dehydrogenase active/ Pyruvate dehydrogenase total was measured by sc administering the compound in rat at a dose of 1.2 mmol/kg; type: functional
Outline: as §2

[9] = organism: Rattus norvegicus; test: Percent Stimulation of pyruvate oxidation in Rat by the compound was measured at 2 mM concentration of DCA (dichloroacetic acid); type: functional
Outline: as §1

[10] = biological target: T1, Pyruvate dehydrogenase kinase (Rattus norvegicus); test: Tested for pyruvate oxidation in rat diaphragm, measured as % conversion of [14C]pyruvate to 14CO2 at 0.5 mM concentration of DCA (dichloroacetic acid); type: functional, tissue-based
Outline: as §1

[11] = biological target: T1, Pyruvate dehydrogenase kinase (Rattus norvegicus); test: Tested for pyruvate oxidation in rat diaphragm, measured as % conversion of [14C]pyruvate to 14CO2 at 2 mM concentration; type: functional, tissue-based
Outline: as §1

[12] = organism: Rattus norvegicus; test: Percent stimulation of pyruvate oxidation in rat diaphragm by the compound was measured at 2 mM concentration; type: functional
Outline: as §1

[13] = organism: Rattus norvegicus; test: Percent Stimulation of pyruvate oxidation in Rat by the compound was measured at 0.5 mM concentration of DCA (dichloroacetic acid); type: functional
Outline: as §1

[14] = system: Rattus norvegicus; test: Pyruvate dehydrogenase activity in vivo was measured following subcutaneous administration of 1.2 mmol/kg of the DCA in rat at a dose of 1.2 mmol/kg; type: functional
Outline: as §2

[15] = organism: Rattus norvegicus; test: Compound was tested in vitro for pyruvate oxidation in Rat, measured as % conversion of [14C]pyruvate to 14CO2 at 0.5 mM concentration of DCA (dichloroacetic acid); type: functional
Outline: as §1

[16] = system: Pyruvate dehydrogenase complex (Rattus norvegicus); test: Tested for pyruvate oxidation in rat diaphragm, measured as % conversion of [14C]pyruvate to 14CO2 at 2 mM concentration

SMILES | Stimulation [1] [%] | Stimulation [3] [%] | PDH active/PDH total [4] [%] | PDH active/PDH total [5] [%] | Stimulation [10] [%] | Stimulation [11] [%] | other results
COc1ccccc1C(=O)C(=O)O | -2 | 163 |  |  |  |  | Stimulation [2]: -10%
CCSc1ccc(C(N)C(=O)O)cc1 (racemic) | 24 | 132 | 5 | 80 |  |  | Stimulation [2]: 20%
O=C(O)C(=O)c1ccc(Cl)cc1 | 71 |  |  |  |  |  | Stimulation [6]: 48%; Stimulation [7]: 82%
NC(C(=O)O)c1ccccc1 (stereo not given) |  |  |  |  |  |  | PDH active/PDH total [8]: 13%; Stimulation [9]: 90%
CSc1ccc(C(N)C(=O)O)cc1 (racemic) | 28 | 132 | 20 | 76 |  |  | Stimulation [2]: 65%
CC(C)Sc1ccc(C(=O)C(=O)O)cc1 |  | 200 | 51 | 96 | 26 | 162 | 
O=C(O)C(=O)c1ccccc1 |  | 219 | 38 | 87 | 42 | 85 | 
CCCCSc1ccc(C(=O)C(=O)O)cc1 |  | 200 | 14 | 96 | 76 | 113 | 
N[C@H](C(=O)O)c1ccc(O)cc1 (stereo in doubt; D-26) [OXFENICINE] |  |  |  |  |  |  | Stimulation [12]: 26%; Stimulation [9]: 130%
O=C(O)C(=O)c1ccc(O)cc1 |  | 142 | 12 | 96 | 63 |  | Stimulation [2]: 80%
N[C@H](C(=O)O)c1ccc(O)cc1 (stereo in doubt; D-26) |  |  | 26 | 87 |  |  | 
N[C@H](C(=O)O)c1ccc(O)cc1 (stereo in doubt; L-25) [OXFENICINE] |  |  |  |  |  |  | Stimulation [12]: 136%; Stimulation [9]: 123%; Stimulation [13]: 84%
O=C(O)C(=O)c1cc(I)c(O)c(I)c1 |  | 120 | 12 | 87 | 5 | 85 | 
C=CCc1cc(C(=O)C(=O)O)ccc1O |  | 120 | 11 | 90 | 11 | 29 | 
COc1ccc(C(N)C(=O)O)cc1 (stereo in doubt; D-28) [listing 1 of 2 here] | -14 |  | 11 | 87 |  |  | 
Cc1ccc(C(=O)C(=O)O)cc1 |  |  | 50 |  | 20 | 43 | Stimulation [6]: 100%; PDH active/PDH total [14]: 97%
COc1ccc(C(N)C(=O)O)cc1 (stereo in doubt; L-27) [listing 1 of 2 here] |  |  |  |  |  |  | Stimulation [12]: 124%; Stimulation [15]: 79%; Stimulation [9]: 122%
CSc1ccc(C(=O)C(=O)O)cc1 | 154 | 101 | 69 | 82 |  |  | Stimulation [16]: 123%
COc1ccc(C(=O)C(=O)O)cc1 |  | 161 | 49 | 97 | 62 | 132 | Stimulation [2]: 132%
NC(=O)c1ccc(C(=O)C(=O)O)cc1 | 20 | 200 |  |  |  |  | Stimulation [2]: 11%
Cc1ccc(C(N)C(=O)O)cc1 (stereo not given) |  | 95 |  |  | 24 | 36 | 
COc1ccc(C(N)C(=O)O)cc1 (stereo in doubt; L-27) [listing 2 of 2 here] | 115 |  | 5 | 90 |  |  | 
COc1ccc(C(N)C(=O)O)cc1 (stereo in doubt; D-28) [listing 2 of 2 here] |  |  |  |  |  |  | Stimulation [12]: 17%; Stimulation [9]: 108%
Cc1cc(C(=O)C(=O)O)ccc1O |  | 107 | 31 | 89 | 2 | 21 | 
CCS(=O)(=O)Nc1ccc(C(=O)C(=O)O)cc1 |  | 100 |  |  | 16 | 22 | 
NC(C(=O)O)c1ccc(Cl)cc1 (stereo not given) |  | 99 | 43 | 90 | 43 | 102 | 
CN(C)c1ccc(C(=O)C(=O)O)cc1 | 16 | 156 |  |  | 1 |  | Stimulation [2]: -5%
O=C(O)C(=O)c1ccc(CO)cc1 |  | 108 |  |  | 12 | 23 | 
N[C@H](C(=O)O)c1ccc(O)cc1 (stereo in doubt; L-25) |  |  | 82 | 87 |  |  | 
CCSc1ccc(C(=O)C(=O)O)cc1 |  | 158 | 73 | 82 | 164 | 231 | 

Reference: ChEMBL document CHEMBL1121812, “Promotion of carbohydrate oxidation in the heart by some phenylglyoxylic acids” (1981)
